Biological target: T1, 1,25-dihydroxyvitamin D(3) 24-hydroxylase, mitochondrial (Rattus norvegicus, UniProt Q09128)
T1 sequence (Q09128 whole entry): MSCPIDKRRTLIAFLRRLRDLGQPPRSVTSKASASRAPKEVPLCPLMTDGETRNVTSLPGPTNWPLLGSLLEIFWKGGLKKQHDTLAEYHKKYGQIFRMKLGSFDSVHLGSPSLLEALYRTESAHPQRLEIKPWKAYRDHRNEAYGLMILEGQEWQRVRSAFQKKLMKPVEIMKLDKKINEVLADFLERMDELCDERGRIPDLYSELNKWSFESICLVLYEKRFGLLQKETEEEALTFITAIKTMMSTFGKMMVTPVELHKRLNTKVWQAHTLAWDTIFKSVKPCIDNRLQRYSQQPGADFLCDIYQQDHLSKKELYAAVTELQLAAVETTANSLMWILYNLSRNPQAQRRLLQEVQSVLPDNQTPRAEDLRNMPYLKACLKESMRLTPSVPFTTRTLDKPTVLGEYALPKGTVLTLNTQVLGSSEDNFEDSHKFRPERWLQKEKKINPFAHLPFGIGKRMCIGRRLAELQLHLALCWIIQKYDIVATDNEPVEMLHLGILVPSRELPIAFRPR
Assay: Inhibitory activity against 25-hydroxyvitamin D3 24-hydroxylase of rat kidney mitochondria
Summary of the method: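 Substrate was [26,27-methyl-3H]-25-hydroxyvitamin D3, taken from a stock of labelled plus unlabelled 25 µM 25(OH)D3 holding 5 µCi/mL. It was incubated with NADPH and inhibitor at varying concentrations (in acetonitrile) in phosphate buffer pH 7.4, shaking at 37 °C for 30 min. Metabolites were extracted with ethyl acetate and analysed by HPLC with online radioactivity detection, quantified by peak area. Results are % inhibition relative to an acetonitrile control.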

`COc1ccc2c(c1)CCC(Cc1ccc(O)cc1)C2` (stereo not drawn) and `COc1ccc2c(c1)CCC(Cc1ccc(O)cc1)C2=O` (stereo not drawn) are within 1.5-fold of each other in IC50: 2.6 µM for the first, 3.5 µM for the second.

First: COc1ccc2c(c1)CCC(Cc1cc(C(F)(F)F)ccc1C(F)(F)F)C2=O (stereo not drawn)
Second: COc1ccc2c(c1)CC/C(=C\c1cc(C(F)(F)F)ccc1C(F)(F)F)C2=O
The IC50 of the first is lower: 4.5 µM for the first, > 100 µM for the second. The first is the more potent here.

Compared with `O=C1c2ccc(O)cc2CCC1Cc1ccc(-c2ccccc2)cc1` (stereo not drawn), `O=C1c2ccc(O)cc2CCC1Cc1ccccc1-c1ccccc1` (stereo not drawn) is lower in IC50: > 20 µM for the first, 2.1 µM for the second.

`COc1ccc2c(c1)CC/C(=C\c1cccc(N(C)C)c1)C2=O` and `COc1ccc2c(c1)CC/C(=C\c1ccccc1C)C2=O` cannot be ordered by IC50: > 100 µM for the first, > 20 µM for the second.

First: O=C1c2ccc(O)cc2CCC1Cc1ccc(O)cc1 (stereo not drawn)
Second: CN(C)c1ccc(CC2CCc3cc(O)ccc3C2=O)cc1 (stereo not drawn)
The IC50 of the first is 2-fold lower: 8.9 µM for the first, 18 µM for the second.

`O=C1/C(=C/c2ccc(-c3ccccc3)cc2)CCc2cc(O)ccc21` and `O=C1/C(=C/c2ccccc2-c2ccccc2)CCc2cc(O)ccc21` cannot be ordered by IC50: > 100 µM for the first, > 100 µM for the second.

`O=C1/C(=C/c2ccc(O)cc2)CCc2cc(O)ccc21` and `COc1ccc2c(c1)CC/C(=C\c1ccc(O)cc1)C2=O` cannot be ordered by IC50: > 20 µM for the first, > 20 µM for the second.

Going from `COc1ccc2c(c1)CCC(Cc1ccccc1C)C2=O` (stereo not drawn) to `COc1ccc2c(c1)CC/C(=C\c1ccccc1Br)C2=O`, the IC50 rises from 0.9 µM to 100 µM (110-fold). The first is the more potent here.

Going from `CN(C)c1ccc(/C=C2\CCc3cc(O)ccc3C2=O)cc1` to `CC(=O)N1CCN(c2ccc(OC[C@H]3CO[C@](Cn4ccnc4)(c4ccc(Cl)cc4Cl)O3)cc2)CC1` [KETOCONAZOLE], the IC50 falls from > 100 µM to 20 µM.

Reference: ChEMBL document CHEMBL1138633, “Synthesis and CYP24 inhibitory activity of 2-substituted-3,4-dihydro-2H-naphthalen-1-one (tetralone) derivatives” (Bioorg Med Chem Lett, 2004)
